Measurements from ChEMBL document CHEMBL3085642, “Synthesis and evaluation of novel 4-nitropyrrole-based 1,3,4-oxadiazole derivatives as antimicrobial and anti-tubercular agents” (Eur J Med Chem, 2013).
In brackets after ≈: the same amount, converted by molar mass.

Legend:
Candida albicans [1] = assay: Antifungal activity against Candida albicans after 48 hrs by two fold agar dilution method; format: functional
Outline: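 Two-fold serial dilutions in DMSO were tested against C. albicans by agar dilution. Cultures were incubated for 48 h at 35 °C and growth was monitored. MIC was taken as the lowest concentration (highest dilution) that arrested fungal growth.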

Vero = assay: Cytotoxicity against african green monkey Vero cells after 72 hrs by MTT assay; format: cell-based; conditions: Chlorocebus sabaeus
Outline: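 Vero cells were exposed to compounds for 72 h. Viability was measured by cellular conversion of MTT into formazan (non-radioactive proliferation assay), and the cytotoxic concentration was reported as IC50.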

Staphylococcus aureus [2] = assay: Antibacterial activity against methicillin-susceptible Staphylococcus aureus ATCC 35556 by broth dilution method; format: functional
Klebsiella pneumoniae = assay: Antibacterial activity against Klebsiella pneumoniae by two fold broth dilution method; format: functional
Bacillus spizizenii = assay: Antibacterial activity against Bacillus subtilis ATCC 6633 by two fold broth dilution method; format: functional
[3] = system: Mycobacterium tuberculosis; assay: Antitubercular activity against Mycobacterium tuberculosis H37Rv after 7 days by resazurin microtitre assay; format: functional; conditions: 168 h
Escherichia coli = assay: Antibacterial activity against Escherichia coli ATCC 25922 by two fold broth dilution method; format: functional
Staphylococcus aureus [4] = assay: Antibacterial activity against Staphylococcus aureus ATCC 25923 by two fold broth dilution method; format: functional
Staphylococcus aureus [5] = assay: Antibacterial activity against methicillin-resistant Staphylococcus aureus ATCC 43866 by broth dilution method; format: functional
Staphylococcus aureus [6] = assay: Ratio of ciprofloxacin MIC to compound MIC against Staphylococcus aureus ATCC 25923; format: functional
Staphylococcus aureus [7] = assay: Ratio of ciprofloxacin MIC to compound MIC against methicillin-susceptible Staphylococcus aureus ATCC 35556; format: functional
Candida albicans [8] = assay: Ratio of ampotericin-B MIC to compound MIC against Candida albicans; format: functional

Structure (SMILES): O=[N+]([O-])c1c[nH]c(-c2nnc(Cc3ccc(F)c4ccccc34)o2)c1
- MIC (Candida albicans [1]): 3.12 mg/L (≈ 9.24 µM)
- IC50 (Vero): 229 µM
- MIC (Staphylococcus aureus [2]): 1.56 mg/L (≈ 4.61 µM)
- MIC (Klebsiella pneumoniae): 25 mg/L (≈ 73.9 µM)
- MIC (Bacillus spizizenii): 3.12 mg/L (≈ 9.24 µM)
- MIC [3]: 64.8 mg/L (≈ 192 µM)
- MIC (Escherichia coli): 3.12 mg/L (≈ 9.24 µM)
- MIC (Staphylococcus aureus [4]): 1.56 mg/L (≈ 4.61 µM)
- MIC (Staphylococcus aureus [5]): 3.12 mg/L (≈ 9.24 µM)

Structure (SMILES): COc1ccc(-c2nnc(-c3cc([N+](=O)[O-])cn3C)o2)cc1
- MIC (Candida albicans [1]): 1.56 mg/L (≈ 5.2 µM)
- Ratio (Staphylococcus aureus [6]): 2
- IC50 (Vero): 281 µM
- MIC (Staphylococcus aureus [2]): 0.39 mg/L (≈ 1.3 µM)
- MIC (Klebsiella pneumoniae): 12.5 mg/L (≈ 41.6 µM)
- MIC (Bacillus spizizenii): 1.56 mg/L (≈ 5.2 µM)
- Ratio (Staphylococcus aureus [7]): 2
- MIC (Escherichia coli): 6.25 mg/L (≈ 20.8 µM)
- MIC (Staphylococcus aureus [4]): 0.78 mg/L (≈ 2.6 µM)
- Ratio (Candida albicans [8]): 2
- MIC (Staphylococcus aureus [5]): 1.56 mg/L (≈ 5.2 µM)

Structure (SMILES): COc1cc(/C=C/c2nnc(-c3cc([N+](=O)[O-])cn3C)o2)ccc1O
- MIC (Candida albicans [1]): 12.5 mg/L (≈ 36.5 µM)
- Ratio (Staphylococcus aureus [6]): 2
- IC50 (Vero): 202 µM
- MIC (Staphylococcus aureus [2]): 0.39 mg/L (≈ 1.14 µM)
- MIC (Klebsiella pneumoniae): 50 mg/L (≈ 146 µM)
- MIC (Bacillus spizizenii): 1.56 mg/L (≈ 4.56 µM)
- Ratio (Staphylococcus aureus [7]): 2
- MIC [3]: 51.8 mg/L (≈ 151 µM)
- MIC (Escherichia coli): 3.12 mg/L (≈ 9.13 µM)
- MIC (Staphylococcus aureus [4]): 0.78 mg/L (≈ 2.28 µM)
- Ratio (Candida albicans [8]): 2
- MIC (Staphylococcus aureus [5]): 1.56 mg/L (≈ 4.56 µM)

Structure (SMILES): O=[N+]([O-])c1c[nH]c(-c2nnc(-c3ccccc3O)o2)c1
- MIC (Candida albicans [1]): 3.12 mg/L (≈ 11.5 µM)
- IC50 (Vero): 375 µM
- MIC (Staphylococcus aureus [2]): 1.56 mg/L (≈ 5.73 µM)
- MIC (Klebsiella pneumoniae): 25 mg/L (≈ 91.8 µM)
- MIC (Bacillus spizizenii): 3.12 mg/L (≈ 11.5 µM)
- MIC [3]: 2.1 mg/L (≈ 7.71 µM)
- MIC (Escherichia coli): 1.56 mg/L (≈ 5.73 µM)
- MIC (Staphylococcus aureus [4]): 1.56 mg/L (≈ 5.73 µM)
- MIC (Staphylococcus aureus [5]): 3.12 mg/L (≈ 11.5 µM)

Structure (SMILES): Cn1cc([N+](=O)[O-])cc1-c1nnc(-c2ccco2)o1
- MIC (Candida albicans [1]): 1.56 mg/L (≈ 6 µM)
- Ratio (Staphylococcus aureus [6]): 2
- IC50 (Vero): 190 µM
- MIC (Staphylococcus aureus [2]): 1.56 mg/L (≈ 6 µM)
- MIC (Klebsiella pneumoniae): 50 mg/L (≈ 192 µM)
- MIC (Bacillus spizizenii): 1.56 mg/L (≈ 6 µM)
- MIC [3]: 60.2 mg/L (≈ 231 µM)
- MIC (Escherichia coli): 3.12 mg/L (≈ 12 µM)
- MIC (Staphylococcus aureus [4]): 0.78 mg/L (≈ 3 µM)
- Ratio (Candida albicans [8]): 2
- MIC (Staphylococcus aureus [5]): 1.56 mg/L (≈ 6 µM)

Structure (SMILES): COc1cc(/C=C/c2nnc(-c3cc([N+](=O)[O-])c[nH]3)o2)ccc1O
- MIC (Candida albicans [1]): 25 mg/L (≈ 76.2 µM)
- IC50 (Vero): 220 µM
- MIC (Staphylococcus aureus [2]): 1.56 mg/L (≈ 4.75 µM)
- MIC (Klebsiella pneumoniae): 100 mg/L (≈ 305 µM)
- MIC (Bacillus spizizenii): 3.12 mg/L (≈ 9.52 µM)
- MIC [3]: 23.7 mg/L (≈ 72.2 µM)
- MIC (Escherichia coli): 3.12 mg/L (≈ 9.52 µM)
- MIC (Staphylococcus aureus [4]): 3.12 mg/L (≈ 9.52 µM)
- MIC (Staphylococcus aureus [5]): 3.12 mg/L (≈ 9.52 µM)

Structure (SMILES): COc1cccc(-c2nnc(-c3cc([N+](=O)[O-])c[nH]3)o2)c1
- MIC (Candida albicans [1]): 3.12 mg/L (≈ 10.9 µM)
- IC50 (Vero): 429 µM
- MIC (Staphylococcus aureus [2]): 1.56 mg/L (≈ 5.45 µM)
- MIC (Klebsiella pneumoniae): 25 mg/L (≈ 87.3 µM)
- MIC (Bacillus spizizenii): 3.12 mg/L (≈ 10.9 µM)
- MIC [3]: 13.5 mg/L (≈ 47.2 µM)
- MIC (Escherichia coli): 3.12 mg/L (≈ 10.9 µM)
- MIC (Staphylococcus aureus [4]): 1.56 mg/L (≈ 5.45 µM)
- MIC (Staphylococcus aureus [5]): 3.12 mg/L (≈ 10.9 µM)

Structure (SMILES): O=C(O)c1cn(C2CC2)c2cc(N3CCNCC3)c(F)cc2c1=O [CIPROFLOXACIN]
- MIC (Staphylococcus aureus [2]): 1.56 mg/L (≈ 4.71 µM)
- MIC (Klebsiella pneumoniae): 1.56 mg/L (≈ 4.71 µM)
- MIC (Bacillus spizizenii): 1.56 mg/L (≈ 4.71 µM)
- MIC (Staphylococcus aureus [4]): 1.56 mg/L (≈ 4.71 µM)
- MIC (Staphylococcus aureus [5]): 3.12 mg/L (≈ 9.43 µM)

Structure (SMILES): C[C@@H]1[C@H](O)[C@@H](C)/C=C/C=C/C=C/C=C/C=C/C=C/C=C/[C@H](O[C@@H]2O[C@H](C)[C@@H](O)[C@H](N)[C@@H]2O)C[C@@H]2O[C@](O)(C[C@@H](O)C[C@@H](O)[C@H](O)CC[C@@H](O)C[C@@H](O)CC(=O)O[C@H]1C)C[C@H](O)[C@H]2C(=O)O [AMPHOTERICIN B]
- MIC (Candida albicans [1]): 3.12 mg/L (≈ 3.38 µM)

Structure (SMILES): NNC(=O)c1ccncc1 [ISONIAZID]
- MIC [3]: 0.4 mg/L (≈ 2.92 µM)

Structure (SMILES): Cn1cc([N+](=O)[O-])cc1-c1nnc(-c2cccc([N+](=O)[O-])c2O)o1
- MIC (Candida albicans [1]): 1.56 mg/L (≈ 4.71 µM)
- Ratio (Staphylococcus aureus [6]): 2
- IC50 (Vero): 269 µM
- MIC (Staphylococcus aureus [2]): 0.39 mg/L (≈ 1.18 µM)
- MIC (Klebsiella pneumoniae): 12.5 mg/L (≈ 37.7 µM)
- MIC (Bacillus spizizenii): 1.56 mg/L (≈ 4.71 µM)
- Ratio (Staphylococcus aureus [7]): 2
- MIC (Escherichia coli): 3.12 mg/L (≈ 9.43 µM)
- MIC (Staphylococcus aureus [4]): 0.78 mg/L (≈ 2.35 µM)
- Ratio (Candida albicans [8]): 2
- MIC (Staphylococcus aureus [5]): 1.56 mg/L (≈ 4.71 µM)

Structure (SMILES): O=[N+]([O-])c1c[nH]c(-c2nnc(C3CCCNC3)o2)c1 (stereo not given)
- MIC (Candida albicans [1]): 3.12 mg/L (≈ 11.9 µM)
- IC50 (Vero): 318 µM
- MIC (Staphylococcus aureus [2]): 1.56 mg/L (≈ 5.93 µM)
- MIC (Klebsiella pneumoniae): 25 mg/L (≈ 95 µM)
- MIC (Bacillus spizizenii): 3.12 mg/L (≈ 11.9 µM)
- MIC [3]: 12.5 mg/L (≈ 47.5 µM)
- MIC (Escherichia coli): 3.12 mg/L (≈ 11.9 µM)
- MIC (Staphylococcus aureus [4]): 1.56 mg/L (≈ 5.93 µM)
- MIC (Staphylococcus aureus [5]): 3.12 mg/L (≈ 11.9 µM)

Structure (SMILES): Cc1ccc(-c2nnc(-c3cc([N+](=O)[O-])c[nH]3)o2)s1
- MIC (Candida albicans [1]): 3.12 mg/L (≈ 11.3 µM)
- IC50 (Vero): 329 µM
- MIC (Staphylococcus aureus [2]): 1.56 mg/L (≈ 5.65 µM)
- MIC (Klebsiella pneumoniae): 25 mg/L (≈ 90.5 µM)
- MIC (Bacillus spizizenii): 3.12 mg/L (≈ 11.3 µM)
- MIC (Escherichia coli): 6.25 mg/L (≈ 22.6 µM)
- MIC (Staphylococcus aureus [4]): 1.56 mg/L (≈ 5.65 µM)
- MIC (Staphylococcus aureus [5]): 3.12 mg/L (≈ 11.3 µM)

Structure (SMILES): O=[N+]([O-])c1c[nH]c(-c2nnc(-c3ccco3)o2)c1
- MIC (Candida albicans [1]): 3.12 mg/L (≈ 12.7 µM)
- Ratio (Staphylococcus aureus [6]): 2
- IC50 (Vero): 370 µM
- MIC (Staphylococcus aureus [2]): 1.56 mg/L (≈ 6.34 µM)
- MIC (Klebsiella pneumoniae): 25 mg/L (≈ 102 µM)
- MIC (Bacillus spizizenii): 1.56 mg/L (≈ 6.34 µM)
- MIC [3]: 42.8 mg/L (≈ 174 µM)
- MIC (Escherichia coli): 3.12 mg/L (≈ 12.7 µM)
- MIC (Staphylococcus aureus [4]): 0.78 mg/L (≈ 3.17 µM)
- MIC (Staphylococcus aureus [5]): 3.12 mg/L (≈ 12.7 µM)

Structure (SMILES): Cn1cc([N+](=O)[O-])cc1-c1nnc(-c2cccs2)o1
- MIC (Candida albicans [1]): 1.56 mg/L (≈ 5.65 µM)
- Ratio (Staphylococcus aureus [6]): 2
- IC50 (Vero): 521 µM
- MIC (Staphylococcus aureus [2]): 1.56 mg/L (≈ 5.65 µM)
- MIC (Klebsiella pneumoniae): 50 mg/L (≈ 181 µM)
- MIC (Bacillus spizizenii): 1.56 mg/L (≈ 5.65 µM)
- MIC (Escherichia coli): 6.25 mg/L (≈ 22.6 µM)
- MIC (Staphylococcus aureus [4]): 0.78 mg/L (≈ 2.82 µM)
- Ratio (Candida albicans [8]): 2
- MIC (Staphylococcus aureus [5]): 1.56 mg/L (≈ 5.65 µM)
